The source of these data is ChEMBL document CHEMBL3632593, “3-Nitrotriazole-based piperazides as potent antitrypanosomal agents” (Eur J Med Chem, 2015).

For orientation: IC50 means the concentration needed to halve the response being measured. Usually half-life stands for how long it takes for the measured level to halve. Usually inhibition in vivo stands for the relative decrease from the control value, in per cent.

SMILES strings stand for the structures.

Data set [1] concerns Trypanosoma brucei rhodesiense. Put plainly: Antitrypanosomal activity against bloodstream trypomastigote forms of Trypanosoma brucei rhodesiense STIB 900 assessed as inhibition of growth. The data set is classed as functional, organism-based. The method, boiled down: (§1)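 Parasite growth assay run in 96-well format per an earlier protocol. Dose–response curves were constructed, and the 50% growth-inhibitory concentration was calculated by linear regression from the sigmoidal dose–inhibition curves.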

A short description of data set [2]: Selectivity index, ratio of IC50 for rat L6 cells to IC50 for bloodstream trypomastigote forms of Trypanosoma brucei rhodesiense STIB 900. The note with it: L6 cells.
Data set [3] relates to Trypanosoma cruzi. The data set is described as follows: Antichagasic activity against amastigote forms of Trypanosoma cruzi Tulahuen C4 assessed as inhibition of growth. The data set is classed as functional, organism-based. The method, boiled down:
as §1

A short description of data set [4]: Selectivity index, ratio of IC50 for rat L6 cells to IC50 for amastigote forms of Trypanosoma cruzi Tulahuen C4. The note with it: L6 cells.
Data set [5] concerns Leishmania donovani. Put plainly: Antileishmanial activity against axenic amastigote forms of Leishmania donovani MHOM/ET/67/L82 assessed as inhibition of growth. The data set is classed as functional, organism-based. The method, boiled down:
as §1

The nature of data set [6]: Selectivity index, ratio of IC50 for rat L6 cells to IC50 for amastigote forms of Leishmania donovani MHOM/ET/67/L82. The note with it: L6 cells.
For data set [7], the system named is L6. The data set is described as follows: Cytotoxicity against rat L6 cells assessed as cell viability. The data set is classed as cell-based.
Data set [8] relates to Trypanosoma brucei brucei. Put plainly: Activity of histidine tagged recombinant Trypanosoma brucei brucei type 1 nitroreductase assessed as NADH oxidation at 100 uM by spectrophotometry method. The method, boiled down:
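Purified recombinant his-tagged T. b. brucei type I nitroreductase. Each nitrotriazole substrate at 100 µM with NADH at 100 µM. NADH oxidation followed spectrophotometrically at 340 nm. Specific activity expressed as nmol NADH oxidized per min per mg enzyme.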

Data set [9] relates to Trypanosoma cruzi. The data set is described as follows: Activity of histidine tagged recombinant Trypanosoma cruzi type 1 nitroreductase assessed as NADH oxidation at 100 uM by spectrophotometry method. Summed up: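 Purified recombinant T. cruzi type I nitroreductase, prepared and assayed per earlier work. Specific activity expressed as NADH oxidized per min per mg protein.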

In data set [10] the test system is Trypanosoma brucei brucei. The data set is described as follows: Antimicrobial activity against bloodstream forms of Trypanosoma brucei brucei assessed as reduction in cell viability after 3 days by alamar blue assay. Format: functional, organism-based. The note with it: 72 h. (Resazurin is reduced to fluorescent resorufin, in cell work by metabolically active cells.)

For data set [11], the system named is Trypanosoma brucei brucei. The data set is described as follows: Antimicrobial activity against bloodstream forms of Trypanosoma brucei brucei overexpressing type I nitroreductase assessed as reduction in cell viability after 3 days by alamar blue assay in absence of tetracycline. Format: functional, organism-based. The note with it: 72 h.
Data set [12] has as its system Trypanosoma brucei brucei. Put plainly: Antimicrobial activity against bloodstream forms of Trypanosoma brucei brucei overexpressing type I nitroreductase assessed as reduction in cell viability after 3 days by alamar blue assay in presence of tetracycline. Format: functional, organism-based. The note with it: 72 h.
The nature of data set [13]: Half life in human liver S9 microsomes in presence of NADPH by LC-MS/MS method.
Data set [14] is described as follows: Half life in human liver S9 microsomes in absence of NADPH by LC-MS/MS method.
Data set [15] relates to Trypanosoma brucei brucei. Put plainly: Ratio of IC50 for bloodstream forms of Trypanosoma brucei brucei overexpressing type I nitroreductase in absence of tetracycline to IC50 for bloodstream forms of Trypanosoma brucei brucei overexpressing type I nitroreductase in presence of tetracycline. Format: functional.
Data set [16] relates to Trypanosoma cruzi. Put plainly: Antichagasic activity against firefly luciferase expressing trypamastigote forms of transgenic Trypanosoma cruzi Y infected in Balb/c mouse assessed as reduction in parasite level at 15 mg/kg/day, ip dosed for 10 days by luciferase reporter gene assay. Format: functional. The note with it: 240 h. The method, boiled down:
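Balb/c mice were infected with luciferase-expressing T. cruzi Y trypomastigotes and imaged at baseline after i.p. D-luciferin 150 mg/kg in PBS. Ratio = post-treatment / pre-treatment luciferase signal per animal; group mean ± SD.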
For orientation: In a reporter assay the amount or activity of a reporter protein is the signal.

Regarding `O=C(CN1CCN(c2ccc(Cl)cc2)CC1)N1CCN(c2ccc(Cl)cc2)CC1`, the IC50 in data set [1] came to 12.6 µM; in data set [3] it was 6.06 µM; in data set [5], 18 µM; in data set [7], 116 µM. The results for the selectivity ratio in data set [2], in data set [4] and in data set [6] were 9, 19 and 6, respectively.
Regarding `N#Cc1ccccc1N1CCN(CC(=O)N2CCN(c3ccccc3C#N)CC2)CC1`, the IC50 in data set [1] came out at 12.8 µM; in data set [3], 25.7 µM; in data set [5] it was 24.3 µM; in [7], 127 µM. The selectivity ratio is 9.9 in data set [2], 5 in data set [4] and 4 in data set [6].
Take `O=C(Cn1cnc([N+](=O)[O-])n1)N1CCN(C(=O)C2CC2)CC1`: the IC50 came to 85.2 µM in [1], 148 µM in data set [3], 30.6 µM in data set [5] and 156 µM in data set [7]. The selectivity ratio in data set [2] stood at 1.83; in [4] it was 1.05; in [6], 5.12.
As for `COc1ccc(N2CCN(C(=O)Cn3cnc([N+](=O)[O-])n3)CC2)cc1`, the 50% inhibitory concentration (IC50) in data set [1] is 16.4 µM; in data set [3] it was 2.42 µM; in data set [5], 18.5 µM; in [7], 133 µM. Also, the selectivity ratio in data set [2] came to 8.1; in [4] it was 54.7; in [6] it was 7.18.
As to `O=C(CN1CCN(c2ccc(Cl)c(Cl)c2)CC1)N1CCN(c2ccc(Cl)c(Cl)c2)CC1`, the IC50 worked out at 26 µM in data set [1], 1.81 µM in [3], 6.27 µM in data set [5] and 20.2 µM in data set [7]. Moreover, the selectivity ratio in data set [2] is less than 1; in [4], 11; in data set [6] it was 3.
On to `O=C(Cn1ccnc1[N+](=O)[O-])N1CCN(c2ncccn2)CC1`, for which the IC50 came to 157 µM in data set [1], 142 µM in data set [3], 133 µM in [5] and 280 µM in data set [7]. Besides, the selectivity ratio in [2] was determined as 1.79; in data set [4] it was 1.97; in data set [6], 2.11.
`O=C(Cn1cnc([N+](=O)[O-])n1)N1CCN(Cc2ccc(C(F)(F)F)cc2)CC1`: the IC50 in data set [1] is 1.39 µM; in data set [3] it was 0.862 µM; in data set [5], 9.7 µM; in data set [7] it was 111 µM; in data set [10], 26 µM; in [11], greater than 30 µM. Besides, the IC50 in data set [12] is 1.78 µM. The Activity in data set [8] was found to be 3800 nmol/min/mg; in data set [9] it was 701 nmol/min/mg. Also, the half-life in data set [13] and in data set [14] was greater than 3 h throughout.
As for `O=C(Cn1cnc([N+](=O)[O-])n1)N1CCN(c2ccccn2)CC1`, the half-maximal inhibitory concentration (IC50) in [1] amounted to 19.3 µM; in [3] it was 4.64 µM; in data set [5] it was 18.5 µM; in [7], 173 µM. For the same molecule, the figures for the selectivity ratio in data set [2], in data set [4] and in [6] were 8.98, 37.3 and 9.35, respectively.
`O=C(Cn1cnc([N+](=O)[O-])n1)N1CCN(c2ncccn2)CC1`: the IC50 in data set [1] is 33.4 µM; in data set [3], 10 µM; in data set [5], 22.9 µM; in [7], 150 µM; in data set [10], greater than 30 µM. Further, the selectivity ratio in data set [2] was 4.5; in data set [4] it was 15; in data set [6], 6.52. The Activity in data set [8] came to 2060 nmol/min/mg; in data set [9], 743 nmol/min/mg.
Turning to `N#Cc1ccccc1N1CCN(C(=O)Cn2cnc([N+](=O)[O-])n2)CC1`, the IC50 turned out to be 11.3 µM in data set [1], 2.85 µM in data set [3], 14.6 µM in data set [5] and 213 µM in [7]. Also, the selectivity ratio in data set [2] was 19; in data set [4], 75; in data set [6] it was 15.
As for `O=C(Cn1cnc([N+](=O)[O-])n1)N1CCN(c2ccc(C(F)(F)F)cc2)CC1`, the IC50 in data set [1] is 4.22 µM; in data set [3] it was 0.596 µM; in [5], 1.88 µM; in data set [7], 202 µM; in data set [10] it was 17.5 µM; in data set [11], 13.6 µM. For the same molecule, the IC50 in data set [12] was found to be 0.85 µM. The selectivity ratio was 48 in [2], 340 in data set [4] and 108 in data set [6]. In addition, the Activity in data set [8] came to 2190 nmol/min/mg; in data set [9] it was 707 nmol/min/mg. The “Ratio IC50” value in data set [15] is reported as 16.
`O=C(CN1CCN(c2ccc(C(F)(F)F)cc2)CC1)N1CCN(c2ccc(C(F)(F)F)cc2)CC1`: the IC50 was found to be 24.6 µM in data set [1], 2.71 µM in data set [3], 5.03 µM in data set [5] and 31.7 µM in data set [7]. Moreover, the selectivity ratio in data set [2] stood at 1.2; in data set [4] it was 12; in data set [6] it was 6.
As to `O=C(Cn1cnc([N+](=O)[O-])n1)N1CCN(c2ccc(Cl)cc2)CC1`, the IC50 was 74.3 µM in data set [1]; 1.12 µM in [3]; 9.39 µM in [5]; greater than 285 µM in data set [7]; greater than 30 µM in data set [10]. For the same molecule, the selectivity ratio in data set [2] is greater than 4; in data set [4], greater than 254; in data set [6] it was greater than 30. For the same molecule, the results for the Activity in data set [8] and in [9] were 2180 nmol/min/mg and 761 nmol/min/mg, respectively.
As for `Cc1ccc(N2CCN(CC(=O)N3CCN(c4ccc(C)cc4)CC3)CC2)cc1`, the IC50 in [1] was found to be 26.3 µM; in data set [3], 29.8 µM; in data set [5] it was 24.2 µM; in data set [7], 213 µM. In addition, the selectivity ratio was determined as 8.1 in data set [2], 7 in [4] and 9 in data set [6].
Regarding `O=C(Cn1ccnc1[N+](=O)[O-])NCc1ccccc1` [BENZNIDAZOLE], the Activity in [8] came to 1540 nmol/min/mg; in [9], 680 nmol/min/mg. For the same molecule, in [16], the inhibition in vivo at 15 mg/kg/day came to 99%.
Turning to `O=C(Cn1cnc([N+](=O)[O-])n1)N1CCN(C(c2ccccc2)c2ccc(Cl)cc2)CC1` (stereo not given), the 50% inhibitory concentration (IC50) turned out to be 3.41 µM in data set [1]; 0.073 µM in [3]; 1.45 µM in [5]; 21.9 µM in data set [7]; 2.75 µM in data set [10]; 3.86 µM in data set [11]. In [12], the IC50 came to 1.04 µM. The selectivity ratio was 6.43 in data set [2], 302 in data set [4] and 14.6 in data set [6]. In addition, the Activity in [8] was determined as 3910 nmol/min/mg; in data set [9], 672 nmol/min/mg. The “Ratio IC50” value in data set [15] is on record as 3.7.
Take `Cc1ccc(N2CCN(C(=O)Cn3cnc([N+](=O)[O-])n3)CC2)cc1`: the IC50 was 9.91 µM in data set [1]; 1.33 µM in [3]; 10.8 µM in data set [5]; 148 µM in data set [7]; greater than 30 µM in data set [10]. The results for the selectivity ratio in [2], in [4] and in data set [6] were 15, 112 and 14, respectively. The values for the Activity in data set [8] and in [9] were 2190 nmol/min/mg and 787 nmol/min/mg, respectively.
